We go through 19 molecules from ChEMBL document CHEMBL1130075, “(2-Methyl-5-(methylsulfonyl)benzoyl)guanidine Na+/H+ antiporter inhibitors” (J Med Chem, 1997).

The experiment has as its target Sodium/hydrogen exchanger (Oryctolagus cuniculus, UniProt P23791+P50482+P26432). In words: Inhibition of 5-N-(ethyl isopropyl)-amiloride[EIPA]-sensitive Na+ uptake into acidified rabbit erythrocytes. The experiment is classed as functional. The gist of the method: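 Rabbit blood (heparinized) red cells, washed, acidified in pH 6.2 KCl buffer with ouabain, 10 min 37 °C; internal pH clamped with 200 μM DIDS and 1 mM acetazolamide, 30 min 37 °C. Uptake 5 min at 37 °C in pH 8.0 buffer with 10 mM NaCl plus ²²Na tracer, 1% DMSO. Triplicates; counts with 10 μM EIPA subtracted; IC50 by nonlinear fit.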
In turn, `CCCSc1cc(C)c(C(=O)N=C(N)N)cc1S(C)(=O)=O` came in with an IC50 of 0.0068 µM.
Take `CCCc1cc(C)c(C(=O)N=C(N)N)cc1S(C)(=O)=O`: the IC50 was 0.0057 µM.
As for `Cc1cc(-c2ccco2)c(S(C)(=O)=O)cc1C(=O)N=C(N)N`, the figure is 0.016 µM; as for `CS(=O)(=O)c1cc(C(=O)N=C(N)N)ccc1-n1cccn1`, 0.16 µM; as for `CS(=O)(=O)c1cc(C(=O)N=C(N)N)ccc1C(F)(F)F`, 0.14 µM.
Regarding `CCCCCc1cc(C)c(C(=O)N=C(N)N)cc1S(C)(=O)=O`, the IC50 was determined as 0.027 µM.
Consider `CS(=O)(=O)c1cc(C(=O)N=C(N)N)ccc1C1CCCCC1`, for which the IC50 was 0.34 µM. Against the preceding molecule, the IC50 is about 13-fold higher.
Consider `CCc1cc(C)c(C(=O)N=C(N)N)cc1S(C)(=O)=O`, for which the IC50 was found to be 0.0048 µM.
As for `Cc1cc(-n2ccc(=O)cc2)c(S(C)(=O)=O)cc1C(=O)N=C(N)N`, the figure is 0.075 µM.
As for `COc1cc(Cl)c(C(=O)N=C(N)N)cc1S(C)(=O)=O`, the figure is 0.04 µM; as for `Cc1cc(Br)c(S(C)(=O)=O)cc1C(=O)N=C(N)N`, 0.012 µM; as for `CS(=O)(=O)c1cc(C(=O)N=C(N)N)c(Cl)cc1Nc1ncccn1`, 0.049 µM.
Next, `CS(=O)(=O)c1cc(C(=O)N=C(N)N)ccc1Oc1cncc(Cl)c1`: 0.075 µM; `Cc1cc(C2CCCCC2)c(S(C)(=O)=O)cc1C(=O)N=C(N)N`: 0.022 µM; `Cc1cc(SC(C)C)c(S(C)(=O)=O)cc1C(=O)N=C(N)N`: 0.012 µM.
As for `Cc1cc(C(C)C)c(S(C)(=O)=O)cc1C(=O)N=C(N)N`, the IC50 worked out at 0.002 µM.
As for `Cc1cc(N2CCN(c3ncccn3)CC2)c(S(C)(=O)=O)cc1C(=O)N=C(N)N`, the figure is 0.027 µM.
Next, `CC(C)c1ccc(C(=O)N=C(N)N)cc1S(C)(=O)=O` [CARIPORIDE]: 0.026 µM.
`Cc1cc(-n2cccc2)c(S(C)(=O)=O)cc1C(=O)N=C(N)N` [ENIPORIDE] registered an IC50 of 0.008 µM.

The IC50 is the concentration that gives 50% inhibition.
